Measured values from ChEMBL document CHEMBL2040742, “Predicting and improving the membrane permeability of peptidic small molecules” (J Med Chem, 2012).

Experiments:
Assay type in all cases: ADME, cell-based, Canis lupus familiaris
Conditions in all cases: dog
MDCK [1] = assay: Apparent permeability from apical to basal side of MDCK cells expressing MDR1 at 2 uM by LC-MS/MS analysis
How it was run: (§1)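 MDR1-MDCK monolayers grown on PET inserts (seeded 2 × 10⁵ cells/cm², 4-6 days to confluence). Compound diluted from 10 mM stock into HBSS pH 7.4 to 2 μM, dosed apically or basolaterally. Analyte quantified by LC-MS/MS as analyte/IS peak area ratio. Papp from 0.084 cm² monolayer area and initial donor concentration. Triplicate, reported as means.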

MDCK [2] = assay: Apparent permeability from basal to apical side of MDCK cells expressing MDR1 at 2 uM by LC-MS/MS analysis; how it was run: as §1
MDCK [3] = assay: Efflux ratio of apparent permeability from basal to apical side to apical to basal side of MDCK cells expressing MDR1 at 2 uM by LC-MS/MS analysis

Papp (MDCK [1]) [nm/s]	Papp (MDCK [2]) [nm/s]	Ratio (MDCK [3])	Compound
5.1	29.4	5.8	N#CCNC(=O)[C@H](Cc1c[nH]cn1)NC(=O)OCc1ccccc1
246	211	0.86	NC(=O)[C@H](Cc1ccccc1)NC(=O)OCc1ccccc1
43.1	134	3.1	NC(=O)[C@H](Cc1ccncc1)NC(=O)OCc1ccccc1
